ChEMBL document CHEMBL5247575 (J Med Chem, 2018)

Assays:
[1] = Binding affinity to bacteria ADC-7 assessed as dissociation constant
Escherichia coli [2] = assay: Synergistic antibacterial activity against Escherichia coli DH10B transfected with pBC SK (-) KPC-2 assessed as cefepime MIC at 4 ug/ml by broth microdilution method; format: functional; conditions: dose 4 µg/ml
Escherichia coli [3] = assay: Synergistic antibacterial activity against Escherichia coli DH10B transfected with pBC SK (-) PDC-3 assessed as cefepime MIC at 4 ug/ml by broth microdilution method; format: functional; conditions: dose 4 µg/ml
Procedure, shortened: (§1)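 Broth microdilution per CLSI guidelines, using custom frozen panels. […] Each partner drug was also tested alone. MICs were run in triplicate and the modal value is reported.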

Klebsiella pneumoniae [4] = assay: Synergistic antibacterial activity against Klebsiella pneumoniae 776/1742 producing KPC-2 assessed as cefepime MIC at 4 ug/ml by broth microdilution method; format: functional; conditions: dose 4 µg/ml
Klebsiella pneumoniae [5] = assay: Synergistic antibacterial activity against Klebsiella pneumoniae 901/1860 producing KPC-3 assessed as cefepime MIC at 4 ug/ml by broth microdilution method; format: functional; conditions: dose 4 µg/ml
Klebsiella pneumoniae [6] = assay: Synergistic antibacterial activity against Klebsiella pneumoniae 935/1884 producing KPC-3 assessed as cefepime MIC at 4 ug/ml by broth microdilution method; format: functional; conditions: dose 4 µg/ml
Klebsiella pneumoniae [7] = assay: Synergistic antibacterial activity against Klebsiella pneumoniae 977/1916 producing KPC-3 assessed as cefepime MIC at 4 ug/ml by broth microdilution method; format: functional; conditions: dose 4 µg/ml
Klebsiella pneumoniae [8] = assay: Synergistic antibacterial activity against Klebsiella pneumoniae 761/1723 producing KPC-3 assessed as cefepime MIC at 4 ug/ml by broth microdilution method; format: functional; conditions: dose 4 µg/ml; procedure, shortened: as §1
Klebsiella pneumoniae [9] = assay: Synergistic antibacterial activity against Klebsiella pneumoniae CAV 1543 producing OXA-48 assessed as cefepime MIC at 4 ug/ml by broth microdilution method; format: functional; conditions: dose 4 µg/ml
Klebsiella pneumoniae [10] = assay: Synergistic antibacterial activity against Klebsiella pneumoniae jefferson 1775 producing OXA-48 assessed as cefepime MIC at 4 ug/ml by broth microdilution method; format: functional; conditions: dose 4 µg/ml
Pseudomonas aeruginosa [11] = assay: Synergistic antibacterial activity against Pseudomonas aeruginosa CL232 assessed as cefepime MIC at 4 ug/ml by broth microdilution method; format: functional; conditions: dose 4 µg/ml
Pseudomonas aeruginosa [12] = assay: Synergistic antibacterial activity against Pseudomonas aeruginosa 776 assessed as cefepime MIC at 4 ug/ml by broth microdilution method; format: functional; conditions: dose 4 µg/ml
Acinetobacter baumannii [13] = assay: Synergistic antibacterial activity against Acinetobacter baumannii PR420 producing OXA-23/24/40 assessed as cefepime MIC at 4 ug/ml by broth microdilution method; format: functional; conditions: dose 4 µg/ml
Acinetobacter baumannii [14] = assay: Synergistic antibacterial activity against Acinetobacter baumannii PR440 producing OXA-23/24/40 assessed as cefepime MIC at 4 ug/ml by broth microdilution method; format: functional; conditions: dose 4 µg/ml
Acinetobacter baumannii [15] = assay: Synergistic antibacterial activity against Acinetobacter baumannii PR381 producing OXA-24/40 assessed as cefepime MIC at 8 ug/ml by broth microdilution method; format: functional; conditions: dose 8 µg/ml
Acinetobacter baumannii [16] = assay: Synergistic antibacterial activity against Acinetobacter baumannii PR440 producing OXA-23/24/40 assessed as cefepime MIC at 8 ug/ml by broth microdilution method; format: functional; conditions: dose 8 µg/ml
Acinetobacter baumannii [17] = assay: Synergistic antibacterial activity against Acinetobacter baumannii PR474 producing OXA-23/24/40 assessed as cefepime MIC at 8 ug/ml by broth microdilution method; format: functional; conditions: dose 8 µg/ml
Escherichia coli [18] = assay: Synergistic antibacterial activity against Escherichia coli DH10B transfected with pBC SK (-) KPC-2 assessed as meropenem MIC at 4 ug/ml by broth microdilution method; format: functional; conditions: dose 4 µg/ml
Escherichia coli [19] = assay: Synergistic antibacterial activity against Escherichia coli DH10B transfected with pBC SK (-) KPC-3 assessed as meropenem MIC at 4 ug/ml by broth microdilution method; format: functional; conditions: dose 4 µg/ml
Escherichia coli [20] = assay: Synergistic antibacterial activity against Escherichia coli DH10B transfected with pBC SK (-) PDC-3 assessed as meropenem MIC at 4 ug/ml by broth microdilution method; format: functional; conditions: dose 4 µg/ml; procedure, shortened: as §1
Escherichia coli [21] = assay: Synergistic antibacterial activity against Escherichia coli DH10B transfected with pBC SK (-) OXA-48 assessed as meropenem MIC at 4 ug/ml by broth microdilution method; format: functional; conditions: dose 4 µg/ml; procedure, shortened: as §1
Klebsiella pneumoniae [22] = assay: Synergistic antibacterial activity against Klebsiella pneumoniae 1108/1989 producing KPC-3 assessed as meropenem MIC at 4 ug/ml by broth microdilution method; format: functional; conditions: dose 4 µg/ml; procedure, shortened: as §1
Klebsiella pneumoniae [23] = assay: Synergistic antibacterial activity against Klebsiella pneumoniae 1354/2241 producing KPC-3 assessed as meropenem MIC at 4 ug/ml by broth microdilution method; format: functional; conditions: dose 4 µg/ml; procedure, shortened: as §1
Acinetobacter baumannii [24] = assay: Synergistic antibacterial activity against Acinetobacter baumannii PR323 producing OXA-24/40 assessed as meropenem MIC at 4 ug/ml by broth microdilution method; format: functional; conditions: dose 4 µg/ml
Acinetobacter baumannii [25] = assay: Synergistic antibacterial activity against Acinetobacter baumannii PR381 producing OXA-24/40 assessed as meropenem MIC at 4 ug/ml by broth microdilution method; format: functional; conditions: dose 4 µg/ml
Acinetobacter baumannii [26] = assay: Synergistic antibacterial activity against Acinetobacter baumannii PR476 producing OXA-24/40 assessed as meropenem MIC at 4 ug/ml by broth microdilution method; format: functional; conditions: dose 4 µg/ml
Acinetobacter baumannii [27] = assay: Synergistic antibacterial activity against ADC deleted Acinetobacter baumannii transfected with pWH1266 producing OXA-24/40 assessed as meropenem MIC at 4 ug/ml by broth microdilution method; format: functional; conditions: dose 4 µg/ml
Escherichia coli [28] = assay: Synergistic antibacterial activity against Escherichia coli DH10B transfected with pBC SK (-) KPC-3 assessed as meropenem MIC at 8 ug/ml by broth microdilution method; format: functional; conditions: dose 8 µg/ml
Klebsiella pneumoniae [29] = assay: Synergistic antibacterial activity against Klebsiella pneumoniae 972/1910 producing KPC-3 assessed as meropenem MIC at 8 ug/ml by broth microdilution method; format: functional; conditions: dose 8 µg/ml
Klebsiella pneumoniae [30] = assay: Synergistic antibacterial activity against Klebsiella pneumoniae 1354/2241 producing KPC-3 assessed as meropenem MIC at 8 ug/ml by broth microdilution method; format: functional; conditions: dose 8 µg/ml; procedure, shortened: as §1
Klebsiella pneumoniae [31] = assay: Synergistic antibacterial activity against Klebsiella pneumoniae 440/1360 producing KPC-2 assessed as meropenem MIC at 8 ug/ml by broth microdilution method; format: functional; conditions: dose 8 µg/ml; procedure, shortened: as §1
Klebsiella pneumoniae [32] = assay: Synergistic antibacterial activity against Klebsiella pneumoniae CAV 1636 producing OXA-181 assessed as meropenem MIC at 8 ug/ml by broth microdilution method; format: functional; conditions: dose 8 µg/ml
Klebsiella pneumoniae [33] = assay: Synergistic antibacterial activity against Klebsiella pneumoniae jefferson 1775 producing OXA-48 assessed as meropenem MIC at 8 ug/ml by broth microdilution method; format: functional; conditions: dose 8 µg/ml
Pseudomonas aeruginosa [34] = assay: Synergistic antibacterial activity against Pseudomonas aeruginosa 795 assessed as meropenem MIC at 8 ug/ml by broth microdilution method; format: functional; conditions: dose 8 µg/ml
Klebsiella pneumoniae [35] = assay: Synergistic antibacterial activity against Klebsiella pneumoniae CAV 1636 producing OXA-181 assessed as meropenem MIC at 4 ug/ml by broth microdilution method; format: functional; conditions: dose 4 µg/ml
Escherichia coli [36] = assay: Antibacterial activity against Escherichia coli DH10B transfected with pBC SK (-) KPC-3 by broth microdilution method; format: functional
Bacteria = assay: Inhibition of bacteria KPC-2 assessed as second order rate constant K2/K using nitrocefin as substrate
Procedure, shortened: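 Steady-state kinetics, 10 mM phosphate-buffered saline pH 7.4. Progress curves recorded with fixed enzyme and nitrocefin and increasing nM inhibitor. Each curve fitted to a time-course equation to give k_obs. k2/K derived from these and corrected for nitrocefin concentration relative to its Km.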

Escherichia coli [37] = assay: Antibacterial activity against Escherichia coli DH10B transfected with pBC SK (-) OXA-48 by broth microdilution method; format: functional

SMILES	MIC (Escherichia coli [2])	MIC (Escherichia coli [3])	MIC (Klebsiella pneumoniae [4])	MIC (Klebsiella pneumoniae [5])	MIC (Klebsiella pneumoniae [6])	MIC (Klebsiella pneumoniae [7])	MIC (Klebsiella pneumoniae [8])	MIC (Klebsiella pneumoniae [9])	MIC (Klebsiella pneumoniae [10])	MIC (Pseudomonas aeruginosa [11])	MIC (Acinetobacter baumannii [14])	MIC (Acinetobacter baumannii [15])	MIC (Acinetobacter baumannii [16])	MIC (Acinetobacter baumannii [17])	MIC (Escherichia coli [18])	MIC (Escherichia coli [19])	MIC (Escherichia coli [20])	MIC (Escherichia coli [21])	MIC (Klebsiella pneumoniae [22])	MIC (Klebsiella pneumoniae [23])	also measured
O=C(NNC(=O)[C@@H]1CC[C@@H]2CN1C(=O)N2OS(=O)(=O)O)[C@@H]1CCCNC1 [ZIDEBACTAM]	≤ 0.12 µg/mL	≤ 0.12 µg/mL	≤ 0.12 µg/mL	≤ 0.12 µg/mL	≤ 0.12 µg/mL	≤ 0.12 µg/mL	≤ 0.12 µg/mL	≤ 0.12 µg/mL	≤ 0.12 µg/mL	16 µg/mL	16 µg/mL	16 µg/mL	> 16 µg/mL	8 µg/mL	≤ 0.12 µg/mL	≤ 0.12 µg/mL	≤ 0.12 µg/mL	≤ 0.12 µg/mL	≤ 0.12 µg/mL	≤ 0.12 µg/mL	Kd [1]: 0.032 µM; MIC (Pseudomonas aeruginosa [12]): 16 µg/mL; MIC (Acinetobacter baumannii [13]): > 16 µg/mL; MIC (Acinetobacter baumannii [24]): > 16 µg/mL; MIC (Acinetobacter baumannii [25]): > 16 µg/mL; MIC (Acinetobacter baumannii [26]): 0.25 µg/mL; MIC (Acinetobacter baumannii [27]): > 16 µg/mL; MIC (Escherichia coli [28]): ≤ 0.12 µg/mL; MIC (Klebsiella pneumoniae [29]): ≤ 0.12 µg/mL; MIC (Klebsiella pneumoniae [30]): ≤ 0.12 µg/mL; MIC (Klebsiella pneumoniae [31]): ≤ 0.12 µg/mL; MIC (Klebsiella pneumoniae [32]): ≤ 0.12 µg/mL; MIC (Klebsiella pneumoniae [33]): ≤ 0.12 µg/mL; MIC (Pseudomonas aeruginosa [34]): 4 µg/mL
O=C(NNC(=O)[C@@H]1CC[C@@H]2CN1C(=O)N2OS(=O)(=O)O)[C@@H]1CCNC1	≤ 0.12 µg/mL	≤ 0.12 µg/mL	≤ 0.12 µg/mL	≤ 0.12 µg/mL	≤ 0.12 µg/mL	≤ 0.12 µg/mL	≤ 0.12 µg/mL	≤ 0.12 µg/mL	≤ 0.12 µg/mL	8 µg/mL	> 16 µg/mL	16 µg/mL	> 16 µg/mL	8 µg/mL	≤ 0.12 µg/mL	≤ 0.12 µg/mL	≤ 0.12 µg/mL	≤ 0.12 µg/mL	≤ 0.12 µg/mL	≤ 0.12 µg/mL	Kd [1]: 0.029 µM; MIC (Pseudomonas aeruginosa [12]): 16 µg/mL; MIC (Klebsiella pneumoniae [35]): ≤ 0.12 µg/mL; MIC (Acinetobacter baumannii [24]): > 16 µg/mL; MIC (Acinetobacter baumannii [25]): > 16 µg/mL; MIC (Acinetobacter baumannii [26]): 0.25 µg/mL; MIC (Acinetobacter baumannii [27]): > 16 µg/mL; MIC (Escherichia coli [28]): ≤ 0.12 µg/mL; MIC (Klebsiella pneumoniae [29]): ≤ 0.12 µg/mL; MIC (Klebsiella pneumoniae [30]): ≤ 0.12 µg/mL; MIC (Klebsiella pneumoniae [31]): ≤ 0.12 µg/mL; MIC (Klebsiella pneumoniae [32]): ≤ 0.12 µg/mL; MIC (Klebsiella pneumoniae [33]): ≤ 0.12 µg/mL; MIC (Pseudomonas aeruginosa [34]): ≤ 0.12 µg/mL
N#C[C@@H]1CC[C@@H]2CN1C(=O)N2OS(=O)(=O)[O-].[Na+]	≤ 0.12 µg/mL	≤ 0.12 µg/mL	1 µg/mL	≤ 0.12 µg/mL	0.25 µg/mL	≤ 0.12 µg/mL	≤ 0.12 µg/mL	0.25 µg/mL	≤ 0.12 µg/mL	> 16 µg/mL	16 µg/mL	16 µg/mL	> 16 µg/mL	8 µg/mL	≤ 0.12 µg/mL	≤ 0.12 µg/mL	≤ 0.12 µg/mL	≤ 0.12 µg/mL	≤ 0.12 µg/mL	≤ 0.12 µg/mL	MIC (Escherichia coli [36]): > 16 µg/mL; K (Bacteria): 2.4 10^5/M/s; MIC (Escherichia coli [37]): > 16 µg/mL; MIC (Acinetobacter baumannii [13]): > 16 µg/mL; MIC (Klebsiella pneumoniae [35]): ≤ 0.12 µg/mL; MIC (Acinetobacter baumannii [24]): 16 µg/mL; MIC (Acinetobacter baumannii [25]): > 16 µg/mL; MIC (Acinetobacter baumannii [26]): 0.25 µg/mL; MIC (Acinetobacter baumannii [27]): > 16 µg/mL; MIC (Escherichia coli [28]): ≤ 0.12 µg/mL; MIC (Klebsiella pneumoniae [29]): ≤ 0.12 µg/mL; MIC (Klebsiella pneumoniae [30]): ≤ 0.12 µg/mL; MIC (Klebsiella pneumoniae [31]): ≤ 0.12 µg/mL; MIC (Klebsiella pneumoniae [32]): ≤ 0.12 µg/mL; MIC (Klebsiella pneumoniae [33]): ≤ 0.12 µg/mL; MIC (Pseudomonas aeruginosa [34]): 16 µg/mL
